Most compounds without a hit are left out; they make up all but 3.1% or so of the library.
E-selectin induc = E-selectin induction on HUVECs; actives 0.37% (n = 260,000); activation, % at 7.58 µM; P16581; HUVEC E-selectin immunofluorescence imaging; normalized: neutral wells 0, TNF-alpha wells 100;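 active = mean E-selectin-positive cell signal at least 10% of the positive control, reached in at least 60% of replicates, without over 20% cell loss; inconclusive = no rule given, readout overlaps actives, possibly toxicity-flagged; inactive = the rest, including those meeting only one limit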
Target sequence (P16581 whole entry, looked up): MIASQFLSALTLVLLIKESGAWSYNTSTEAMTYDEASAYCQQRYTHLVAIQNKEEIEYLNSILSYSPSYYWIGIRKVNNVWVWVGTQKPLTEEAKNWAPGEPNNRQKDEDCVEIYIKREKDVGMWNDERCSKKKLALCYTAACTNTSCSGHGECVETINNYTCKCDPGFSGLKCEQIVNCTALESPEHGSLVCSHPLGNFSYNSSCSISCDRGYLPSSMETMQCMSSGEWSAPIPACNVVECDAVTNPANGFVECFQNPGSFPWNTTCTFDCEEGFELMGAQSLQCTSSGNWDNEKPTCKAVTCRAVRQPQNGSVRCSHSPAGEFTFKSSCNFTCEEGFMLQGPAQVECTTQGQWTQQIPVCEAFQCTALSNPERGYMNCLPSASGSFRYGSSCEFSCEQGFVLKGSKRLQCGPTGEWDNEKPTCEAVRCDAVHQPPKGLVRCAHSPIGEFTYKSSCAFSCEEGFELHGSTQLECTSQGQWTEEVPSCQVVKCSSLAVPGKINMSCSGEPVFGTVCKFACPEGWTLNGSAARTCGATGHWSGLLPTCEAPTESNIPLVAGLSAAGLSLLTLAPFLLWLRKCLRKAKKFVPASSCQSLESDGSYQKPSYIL
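material = human umbilical vein endothelial cells (HUVEC), E-selectin induction | quantity = 3,000 cells/well | medium = EGM-2 growth medium on 0.1% gelatin-coated wells | technique = immunofluorescence imaging | read-out basis = % PE-positive cells | control set = TNF-alpha positive control, DMSO neutral control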
DENV2 CPE rescue = protects cells from dengue virus 2 cytopathic effect; DENV2-infected cells, cytopathic effect rescue, plate reader; CPE inhibition, % at 9.99 µM; actives 1.7% (n = 350,000); in the data active = CPE inhibition above about 20%, passing the limit was not always enough; inconclusive = no clear call, values can overlap the other calls; tested in BHK-21 cells;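 note: 0% = median of neutral control wells and 100% = median of positive control wells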
Cneo AK release = causes C. neoformans cell lysis | adenylate kinase release luminescence, 4 h; normalised: neutral wells 0, clomiphene wells 100 | lysis activity, % at 15 µM | actives 0.2% (n = 360,000);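 active = mean lysis activity across replicates of at least 80%, whatever share of replicates individually reach that level; inactive = mean lysis activity below 80%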
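Material: C. neoformans cells; Schedule: 4 h static compound exposure, 37 °C, read 1 h post-reagent; Measured by: adenylate kinase release luminescence; Read-out: signal increase indicating cell lysis; Controls: Clomiphene as positive lysis control.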
miR-122 sensor = miR-122 inhibition in Huh7 cells. Huh7 miR-122 Renilla luciferase sensor, 48 h; neutral wells = 0, positive control = 100. activation (reporter increase), % at 12.5 µM. actives 0.3% (n = 340,000);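 active = mean replicate activation score at least 90 and every replicate individually at or above 90; inconclusive = only one of the two criteria met; inactive = neither criterion met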;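 note: higher luciferase means less miR-122 activity so hits act as miR-122 inhibitors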
rRNA inh HTS = selective bacterial rRNA inhibition in E. coli | E. coli WT GFP vs humanized-ribosome RFP mutants, fluorescence, 24 h; hits give low values; DMSO median 0, no signal -100 | GFP signal change (wild-type ribosome), % (test concentration not listed) | actives 1.6% (n = 350,000) | AID 720706;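 active = significant combined selectivity score with lowered wild-type GFP, culture density cut under 30%, mutant RFP and density less affected; inactive = any of these conditions unmet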
An asterisk follows results filed as active; ? = inconclusive; . = not tested or not shown; [ ] = dose if it differs, or a comment.

SMILES | E-selectin induc | DENV2 CPE rescue | Cneo AK release | miR-122 sensor | rRNA inh HTS
Cc1ccccc1Nc1c(-c2ccccn2)nc2ccccn12 | . | -9.1 | 10.8 | -4.1 | -53.7*
COc1ccc(S(=O)(=O)N(C)C[C@H]2OCCCC[C@H](C)Oc3ccc(NC(=O)CCCN(C)C)cc3C(=O)N([C@H](C)CO)C[C@H]2C)cc1 | 0.1 | 38.2* | 49.2 | 6.2[16.7 µM] | -2.3
COC(=O)[C@]1(Cc2ccccc2)N[C@H](CN(C)C(=O)Nc2ccc(Cl)cc2)[C@@H]2C(=O)N(Cc3ccccc3)C(=O)[C@@H]21 | . | 21.7* | -0.5 | -4.5 | -18.9
Cc1noc(C)c1S(=O)(=O)Nc1ccc2c(c1)CC(=O)N([C@H](C)CO)C[C@@H](C)[C@@H](CN(C)Cc1ccc(C(=O)Nc3ccccc3N)cc1)O2 | . | -5.3 | . | . | -3.9
COC(=O)c1ccc2nc(-c3ccc(F)cc3)c(Cc3ccccc3OC)n2c1 | 0.0 | 49.6* | . | . | -1.1
O=C(C[C@H]1CC[C@@H]2[C@H](COC[C@H](O)CN2C(=O)c2ccncc2)O1)NCc1ccc(-c2ccccc2)cc1 | 0.0 | 20.2* | -0.1 | 38.7[16.7 µM] | -3.0
CCN1[C@@H]2c3ccc(-c4cccc(OC)c4)c(=O)n3C[C@@H]2[C@@H](CO)[C@@H]1C(=O)N(C)C | 0.4 | 6.4 | -0.4 | 2.0[16.7 µM] | 1.2
CCC(=O)N[C@H]1C=C[C@H](CC(=O)NCC2CCCCC2)O[C@@H]1CO | -0.4 | -13.3 | 88.9* | -3.8[16.7 µM] | 3.3
C[C@@H]1CN(C)C(=O)Cc2cc(NS(C)(=O)=O)ccc2O[C@@H]1CN(C)C | . | . | . | . | 0.1
Cc1ccc(S(=O)(=O)Nc2ccc3cn[nH]c3c2)c(C)c1 | . | -6.2 | 0.6 | . | -18.8
CN(/N=C/Cc1nnnn1-c1ccc(Cl)cc1)c1ccccc1 | . | 2.9 | . | . | -21.6*
Cn1cccc1/C=C1\SC(=S)N(NC(=O)c2ccccc2O)C1=O | -0.4 | 5.2 | . | . | -28.1*
Cc1ccc(S(=O)(=O)N2CCN(C(=O)COC(=O)c3ncc(Cl)c(Cl)c3Cl)CC2)c(C)c1 | . | 3.0 | -1.9 | . | -22.8*
CCOC(=O)Cc1csc(NC(=O)CCc2ccccc2)n1 | . | -4.5 | -3.9 | -2.4 | -8.8
O=S(=O)(c1ccc(-c2nc3ccccc3s2)cc1)N1CCCC1 | . | . | . | -6.0 | .
CC(C)NC(=O)NCC[C@H]1CC[C@@H](NC(=O)Nc2ccccc2)[C@@H](CO)O1 | 0.5 | 1.0 | 15.1 | -5.5[16.7 µM] | 2.3
CN(C)C(=O)c1ccc(-c2ccc([C@@H]3[C@@H](CO)N(C(=O)C4CCCC4)[C@H]3C#N)cc2)cc1 | -0.3 | 29.0* | 9.4 | . | 0.7
O=C(C[C@@H]1C[C@H]2c3cc(NC(=O)C4CCC4)ccc3O[C@H]2[C@H](CO)O1)NCCN1CCCCC1 | -0.6 | 26.3* | 3.4 | 4.6[16.7 µM] | 2.5
CN1CCN(C(=O)C[C@H]2CC[C@H]3[C@@H](COC[C@@H](O)CN3C(=O)Nc3cc(Cl)cc(Cl)c3)O2)CC1 | 0.1 | -0.1 | -3.9 | -1.2[16.7 µM] | -27.8
Cc1ccsc1/C=N/NC(=O)c1nnn(-c2nonc2N)c1C(C)C | . | 1.9 | -2.7 | -6.1 | -18.1*
CCOC(=O)C1(C)CCCN1C(=O)c1ccc(OC)c(F)c1 (stereo not drawn) | -0.3 | -10.3 | 1.8 | 2.2 | 3.2
COc1cc(C)c(S(=O)(=O)NOCc2ccc([N+](=O)[O-])cc2)c(C)c1C | . | -3.1 | -0.2 | 322.6* | -4.3
COc1cccc(S(=O)(=O)Nc2ccc(C(O)(C(F)(F)F)C(F)(F)F)cc2)c1 | -0.5 | 4.7 | 0.4 | 129.0* | -33.9
COc1ccc(-c2cc(NC(C)=O)c3ncc(-c4cccc(C(C)=O)c4)n3c2)cc1OC | -0.1 | 48.8* | -1.1 | 5.1 | 12.7
CNC[C@@H]1Oc2ccc(NS(=O)(=O)c3ccc(F)cc3)cc2C(=O)N([C@H](C)CO)C[C@@H]1C | . | 53.5* | 0.3 | -5.0[16.7 µM] | 9.7
SMILES | E-selectin induc | DENV2 CPE rescue | Cneo AK release | miR-122 sensor | rRNA inh HTS
C[C@H]1CN([C@@H](C)CO)C(=O)c2cccc(NS(C)(=O)=O)c2O[C@@H]1CN(C)Cc1ccc(-c2ccccc2)cc1 | 0.0 | -6.6 | 111.2* | 24.1[16.7 µM] | -5.2
CN(c1ccccc1)S(=O)(=O)c1ccc(Cl)c(C(=O)OCC(=O)c2c(N)n(C)c(=O)n(C)c2=O)c1 | -0.2 | 4.1 | -1.4 | -3.8 | -21.1*
N#C[C@@H]1[C@H](c2ccc(-c3ccccc3F)cc2)[C@H](CO)N1C(=O)C1CC1 | -0.4 | 87.2* | -1.7 | . | 1.5
CCN(c1ccccc1)S(=O)(=O)c1ccc(Cl)c(C(=O)OCC(=O)c2[nH]c(C)c(C(C)=O)c2C)c1 | 1.1 | 11.1 | -2.0 | 0.7 | -13.9
O=C(Cc1ccncc1)NCC[C@H]1CC[C@@H](NC(=O)C2CCCC2)[C@H](CO)O1 | -0.1 | -0.5 | 1.1 | -5.8[16.7 µM] | 4.3
CCOC(=O)c1nc2c(ccc3ccccc32)cc1C | -0.2 | 2.1 | -2.2 | -2.7 | -31.2*
O=C(NNS(=O)(=O)c1ccc(Cl)cc1)c1cc(-c2ccccc2)nc2ccccc12 | . | -1.3 | 4.5 | 3.2 | -30.8*
CCCC#Cc1ccc2c(c1)[C@@H]1[C@@H](CCN1C(=O)CC1CC1)[C@@H](CO)N2C | -0.1 | 74.3* | 0.4 | -3.0[16.7 µM] | 1.1
Cc1ccc(S(=O)(=O)Nc2cccc(Oc3cnccn3)c2)cc1 | . | -2.5 | . | 23.5 | 2.6
CCN1CCN(c2cc(C)c3cc(NC(=S)NCc4cccs4)ccc3n2)CC1 | . | -3.1 | -0.8 | 18.3 | -6.5
CO[C@H]1CN(C)C(=O)c2ccc(NC(=O)Nc3cccc(F)c3)cc2OC[C@H](C)N(C(=O)C2CC2)C[C@@H]1C | -0.1 | 8.5 | . | . | -4.1
C[C@H](CO)N1C[C@H](C)[C@@H](CN(C)Cc2ccc3c(c2)OCO3)Oc2ccc(NC(=O)Nc3ccc(C(F)(F)F)cc3)cc2CC1=O | -0.1 | -5.2 | 5.5 | -7.8[16.7 µM] | 0.7
C[C@H](CO)N1C[C@H](C)[C@@H](CN(C)C(=O)c2ccc(F)cc2)Oc2ncc(-c3ccc(F)cc3)cc2C1=O | -0.4 | 48.0* | 7.7 | -4.6[16.7 µM] | -3.4
COC(=O)c1ccc2nc(-c3ccc(C#N)cc3)c(Cc3cccc(F)c3)n2c1 | 0.2 | 40.9* | -0.8 | -0.9 | 2.1

Screening results deposited in PubChem by Broad Institute.
